Measurements: PubChem BioAssay
Records with an inconclusive call do not appear.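 How the source made its calls, unless noted: active means growth inhibition above 25% in both replicates, a cutoff set 3 SD above the mean; inconclusive means above 25% in only one replicate; inactive means the rest.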

How the values were obtained:
[1] = S. cerevisiae growth inhibition in permissive medium (OD615), pilot counter-assay for S. cerevisiae lifespan shortening project, permissive growth control (AID 705); conditions: OD615, 24 h, at 10 µM, stronger effect = higher value
Outline: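 System: Engineered DeaD yeast | Buffer or medium: SC raffinose/galactose permissive medium | Incubation: Cells pre-grown 4 h, then 24 h compound exposure, 30 °C humidified | Measured by: Absorbance (optical density) at 615 nm | Read-out: Reduction in yeast growth (OD615)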

[2] = S. cerevisiae growth inhibition in restrictive medium, OD615, pilot screen, restrictive growth control, yeast lifespan reduction project (AID 706;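 active means growth inhibition above a set limit, 3 SD over mean compound inhibition, in both replicates, cut at about 43% in these data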;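 further: modified DeaD lifespan yeast strain shifted to restrictive glucose medium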); conditions: OD615, 48 h, at 10 µM, stronger effect = higher value
Outline: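 Material: modified S. cerevisiae; Medium: glucose-based CSMM-D restrictive medium; Compound dosing: one concentration, 10 µM final, 0.25% DMSO; Incubation: 48 h compound exposure at 30 °C; Measured by: OD615.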

[3] = doxorubicin toxicity protection in MRP-1 cells – H69AR cells, CellTiter-Glo, duplicate, MRP-1 activator project, pilot screen (AID 807;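 active means viability increase at or above a cutoff of the median across tested compounds plus 3 SD, cut at about 8.5% in these data, passing the limit was not always enough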;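 further: compound pretreatment 18-22 h then 72 h combined with doxorubicin; 0% = doxorubicin alone and 100% = vehicle without doxorubicin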); conditions: H69AR viability with doxorubicin, CellTiter-Glo luminescence; at 10 µM; stronger effect = higher value
[4] = viability of HCT116 without oncogenic beta-catenin – human colon tumor cells, pilot screen (AID 823;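 active means cell viability at or below a set limit in both duplicate runs, the limit being the all-compound median minus 4 SD, cut at about 23% in these data, passing the limit was not always enough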;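 further: 0% = wells killed by 20 µM Hyamine and 100% = untreated DMSO cell wells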); conditions: HCT116 beta-catenin knockout viability, CellTiter-Glo, 60 h; at 10 µM; stronger effect = lower value
[5] = viability of PTEN-null HCT116 cells – cell-based, HCT116 clonal line, CellTiter-Glo, pilot screen (AID 824;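 active means viability at or below 27.92% in each of two runs, the all-compound median minus 4 SD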;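 further: 0% = 20 µM Hyamine control and 100% = vehicle cell control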); conditions: HCT116 PTEN-deleted viability, 60 h, at 10 µM, stronger effect = lower value
[6] = RAM pathway blockade in budding yeast – dse1pr::URA3 reporter, 5-FOA selection, pilot screen (AID 869;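 active means inhibition over a set limit, the all-compound mean plus 3 SD, in both replicate runs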;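 further: 0% = DMSO wells with no growth and 100% = 10 µM 1-NA-PP1 with full growth; RAM network block rescues cells from 5-FOA so hits raise OD615 growth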); conditions: S. cerevisiae dse1pr::URA3 5-FOA growth, OD615, 2 d; at 10 µM; stronger effect = higher value; strain carries analog-sensitive mutant Cbk1 kinase
[7] = RAM signaling pathway blockade in yeast – S. cerevisiae, Pdr1DBD-CYC8 efflux-inhibited sensitized strain, primary screen (AID 1298;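 active means RAM network inhibition above 8.4% in each of two replicates, 3 SD over the compound average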;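 further: 0% = DMSO untreated cells without growth and 100% = 10 µM 1-NA-PP1 full growth; higher means more yeast growth rescued from 5-FOA killing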); conditions: S. cerevisiae cbk1-as DSE1-URA3 strain, 5-FOA growth OD615, 2 d; at 50 µM; stronger effect = higher value

COc1c(Cl)cc(-c2noc(C)c2C(=O)NC(C)C)cc1Cl
inactive: growth inhibition [1] -17.1% | growth inhibition [2] -15.9% | viability increase [3] 0.34% | viability [4] 98.1% | viability [5] 96.4% | inhibition [6] 1.33% | RAM network inhibition [7] 2.37%

CCCn1nc(NC(=O)CC(C)C)c2cc3ccccc3nc21
inactive: growth inhibition [1] -14.6% | growth inhibition [2] -11.4% | viability increase [3] -5.27% | viability [4] 87.5% | viability [5] 87.3% | inhibition [6] 2.49% | RAM network inhibition [7] 3.01%

CSCCC(NC(=O)c1c(C)oc2c1CCCC2)C(=O)O (configuration not stated)
inactive: growth inhibition [1] -2.84% | growth inhibition [2] -12.1% | viability increase [3] -0.78% | viability [4] 98.5% | viability [5] 95.9% | inhibition [6] 1.46% | RAM network inhibition [7] 0.21%

O=C(Nc1ccc(F)cc1)C1CCC(N2C(=O)c3ccccc3C2=O)CC1 (configuration not stated)
inactive: growth inhibition [1] -11.6% | growth inhibition [2] -20.7% | viability increase [3] -7.05% | viability [4] 86.3% | viability [5] 96.1% | inhibition [6] 1.48% | RAM network inhibition [7] 12.4%

O=C1OCc2cc(NC(=O)C3COc4ccccc4O3)ccc21 (configuration not stated)
inactive: growth inhibition [1] -17.8% | growth inhibition [2] 10.7% | viability increase [3] -0.17% | viability [4] 103% | viability [5] 93.3% | inhibition [6] 1.29% | RAM network inhibition [7] 10.9%

CN(C)c1ccc(CN2CCCCCC2)cc1
inactive: growth inhibition [1] -3.95% | growth inhibition [2] -24.5% | viability increase [3] -2% | viability [4] 87% | viability [5] 88.1% | inhibition [6] 0.44% | RAM network inhibition [7] 0.1%

CCCn1cc(SCC(=O)Nc2nnc(C)s2)c2ccccc21
inactive: growth inhibition [1] 3.3% | growth inhibition [2] 0.865% | viability increase [3] -2.55% | viability [4] 91% | viability [5] 96.2% | inhibition [6] 1.1% | RAM network inhibition [7] 3.75%

CC1CCN(C(=O)CSc2nnc(-c3ccco3)o2)CC1
inactive: growth inhibition [1] 0.09% | growth inhibition [2] 6.93% | viability increase [3] 0.32% | viability [4] 106% | viability [5] 102% | inhibition [6] 2.54% | RAM network inhibition [7] 1.64%

O=C(Cn1cc2c(n1)CCCC2)Nc1ccccc1Br
inactive: growth inhibition [1] -13% | growth inhibition [2] -9.29% | viability increase [3] -2.82% | viability [4] 95.7% | viability [5] 86.7% | inhibition [6] 1.64% | RAM network inhibition [7] 1.15%

CCOC(=O)c1ccccc1NC(=O)C1COc2ccccc2O1 (configuration not stated)
inactive: growth inhibition [1] -25.8% | growth inhibition [2] -30.7% | viability increase [3] 4.16% | viability [4] 83.2% | viability [5] 87.8% | inhibition [6] 1.09% | RAM network inhibition [7] 4.22%

CN(C)c1nc(N)nc(-c2cccnc2)n1
inactive: growth inhibition [1] -0.465% | growth inhibition [2] 3.66% | viability increase [3] 0.55% | viability [4] 102% | viability [5] 103% | inhibition [6] 1.14% | RAM network inhibition [7] 5.69%

Cc1ccc(Cn2ccc(NC(=O)c3cc(C(C)C)on3)n2)cc1
inactive: growth inhibition [1] -13.5% | growth inhibition [2] 5.14% | viability increase [3] 0.94% | viability [4] 97.1% | viability [5] 95.1% | inhibition [6] 1.97% | RAM network inhibition [7] 4.18%

CCOC(=O)Nc1sc(NS(=O)(=O)c2ccccc2)nc1C
inactive: growth inhibition [1] -10.4% | growth inhibition [2] 3.58% | viability increase [3] -0.61% | viability [4] 105% | viability [5] 104% | inhibition [6] 0.295% | RAM network inhibition [7] 2.87%

CNC(=O)c1ccc2snnc2c1
inactive: growth inhibition [1] -8.38% | growth inhibition [2] 5.12% | viability increase [3] -1.54% | viability [4] 107% | viability [5] 97.9% | inhibition [6] 0.52% | RAM network inhibition [7] -0.47%

Cc1cc2ncn(C3CC(=O)N(Cc4ccc(N5CCCC5=O)cc4)C3=O)c2cc1C (configuration not stated)
inactive: growth inhibition [1] -7.9% | growth inhibition [2] 13.8% | viability increase [3] -0.37% | viability [4] 97.9% | viability [5] 98.5% | inhibition [6] 0.14% | RAM network inhibition [7] 1.48%

COc1ccccc1C(=O)NC(C)c1nc2ccccc2[nH]1 (configuration not stated)
inactive: growth inhibition [1] -3.51% | growth inhibition [2] -5.35% | viability increase [3] 2.18% | viability [4] 99% | viability [5] 93% | inhibition [6] 3.37% | RAM network inhibition [7] 1.06%

Cc1noc(C)c1S(=O)(=O)NC1CCN(Cc2ccccc2)CC1
inactive: growth inhibition [1] -12.1% | growth inhibition [2] -2.23% | viability increase [3] -0.68% | viability [4] 95.8% | viability [5] 94.1% | inhibition [6] 3.14% | RAM network inhibition [7] 4.49%

O=C1O/C(=C\C(=O)N2CCOCC2)c2ccccc21
inactive: growth inhibition [1] -2.53% | growth inhibition [2] 2.46% | viability increase [3] -1.56% | viability [4] 94.5% | viability [5] 99.2% | inhibition [6] 2.46% | RAM network inhibition [7] 4.69%

Cc1noc(NS(=O)(=O)c2ccc(NC(=O)CSc3ncccn3)cc2)c1C
inactive: growth inhibition [1] -3.47% | growth inhibition [2] -2.18% | viability increase [3] -0.58% | viability [4] 109% | viability [5] 95.2% | inhibition [6] 0.615% | RAM network inhibition [7] 1.94%

COc1ccc(CNC(=O)CCS(=O)(=O)c2cccc3nonc23)cc1
inactive: growth inhibition [1] -4.22% | growth inhibition [2] -26.3% | viability increase [3] -2.89% | viability [4] 95.8% | viability [5] 100% | inhibition [6] 1.94% | RAM network inhibition [7] 6.09%

Fc1ccc(CN2CCCCCCC2)cc1F
inactive: growth inhibition [1] -3.83% | growth inhibition [2] -9.1% | viability increase [3] -3.13% | viability [4] 92.2% | viability [5] 95.7% | inhibition [6] -0.325% | RAM network inhibition [7] 0.52%

Cc1nc(=O)c(-c2ccccc2)c(C)n1CC1CCCO1 (configuration not stated)
inactive: growth inhibition [1] -7.12% | growth inhibition [2] -9.15% | viability increase [3] -2.44% | viability [4] 99.8% | viability [5] 96.4% | inhibition [6] 1.38% | RAM network inhibition [7] 0.16%

COc1cc(-c2nnc(COc3ccc4cc(Br)ccc4c3)o2)cc(OC)c1OC
inactive: growth inhibition [1] -10.6% | growth inhibition [2] -8.51% | viability increase [3] 0.27% | viability [4] 62.9% | viability [5] 46.7% | inhibition [6] 0.505% | RAM network inhibition [7] 3.67%

CCOc1ccc(S(=O)(=O)Nc2ccccc2C(=O)NCC2CCCO2)cc1 (configuration not stated)
inactive: growth inhibition [1] -13% | growth inhibition [2] -16.7% | viability increase [3] -0.84% | viability [4] 94.1% | viability [5] 95.5% | inhibition [6] 1.91% | RAM network inhibition [7] 5.77%

CCOC(=O)c1ccc(N2C(=O)C3CC=C(C)CC3C2=O)cc1 (configuration not stated)
inactive: growth inhibition [1] -9.14% | growth inhibition [2] -14.8% | viability increase [3] -0.33% | viability [4] 97.1% | viability [5] 91.8% | inhibition [6] 1.07% | RAM network inhibition [7] 1.75%

CCCC(=O)NC(C)c1nc2ccccc2n1C(C)C (configuration not stated)
inactive: growth inhibition [1] -10.7% | growth inhibition [2] -16.6% | viability increase [3] 0.47% | viability [4] 97.5% | viability [5] 91.2% | inhibition [6] 0.475% | RAM network inhibition [7] 2.52%

O=C(NCc1ccco1)c1cc(S(=O)(=O)N2CCOCC2)ccc1Cl
inactive: growth inhibition [1] -8.68% | growth inhibition [2] -8.34% | viability increase [3] -3.24% | viability [4] 86.2% | viability [5] 95.2% | inhibition [6] 3.05% | RAM network inhibition [7] 1.96%

Cc1ccc(OC(=O)CCC(=O)N2CCc3ccccc32)cc1
inactive: growth inhibition [1] -5.4% | growth inhibition [2] -2.35% | viability increase [3] -3.7% | viability [4] 89.6% | viability [5] 97.9% | inhibition [6] 2.2% | RAM network inhibition [7] 0.82%

O=C(c1ccccc1S(=O)(=O)NCc1ccccc1)N1CCCCC1
inactive: growth inhibition [1] -1.57% | growth inhibition [2] -5.03% | viability increase [3] -2.89% | viability [4] 98.6% | viability [5] 91% | inhibition [6] 1.01% | RAM network inhibition [7] 1.68%

O=[n+]1c2c(n([O-])c3c1CCCC3)CCCCC2
inactive: growth inhibition [1] -3.03% | growth inhibition [2] -9.11% | viability increase [3] 0.93% | viability [4] 102% | viability [5] 99.5% | inhibition [6] 0.345% | RAM network inhibition [7] -0.51%

O=C(Cn1nc(Cc2cccnc2)c2ccccc2c1=O)NCCCN1CCCC1=O
inactive: growth inhibition [1] 3.02% | growth inhibition [2] -5.47% | viability increase [3] -0.8% | viability [4] 103% | viability [5] 97.3% | inhibition [6] 0.75% | RAM network inhibition [7] 0.25%

CC1CCCN(Cc2nc3c(c(=O)n(C)c(=O)n3C)n2CC(=O)c2ccccc2)C1 (configuration not stated)
inactive: growth inhibition [1] -8.04% | growth inhibition [2] -16.3% | viability increase [3] -4.65% | viability [4] 78.2% | viability [5] 81.2% | inhibition [6] -0.325% | RAM network inhibition [7] 4.05%

COc1ccccc1NC(=O)c1ccc(S(=O)(=O)N2CCCC2)cc1
inactive: growth inhibition [1] -5.88% | growth inhibition [2] -5.9% | viability increase [3] 0.68% | viability [4] 114% | viability [5] 94.9% | inhibition [6] 2.33% | RAM network inhibition [7] 2.32%

CCOC(=O)c1ccc2ncc(C(=O)OCC)c(NCCCN3CCOCC3)c2c1
inactive: growth inhibition [1] -4.12% | growth inhibition [2] 8.23% | viability increase [3] -5.66% | viability [4] 81.2% | viability [5] 84.5% | inhibition [6] 0.495% | RAM network inhibition [7] 0.57%

CC(C)C(NC(=O)CN1C(=O)c2ccccc2S1(=O)=O)C(C)C
inactive: growth inhibition [1] -10% | growth inhibition [2] -13% | viability increase [3] -2.05% | viability [4] 98.8% | viability [5] 94.3% | inhibition [6] 1.4% | RAM network inhibition [7] -1.56%

Cc1ccc(S(=O)(=O)N(CC(O)CN2CCCCC2)c2ccccc2)cc1 (configuration not stated)
inactive: growth inhibition [1] 0.475% | growth inhibition [2] 0.56% | viability increase [3] -2.49% | viability [4] 71.6% | viability [5] 96.6% | inhibition [6] 2.97% | RAM network inhibition [7] 3.38%
